pEC50, pIC50, pKd: −log10 of the molar value.
What was measured:
[1] = biological target: T1, PMM2 (Homo sapiens, UniProt O15305); experiment: Microscale thermophoresis; format: binding
T1 sequence (O15305 1-246): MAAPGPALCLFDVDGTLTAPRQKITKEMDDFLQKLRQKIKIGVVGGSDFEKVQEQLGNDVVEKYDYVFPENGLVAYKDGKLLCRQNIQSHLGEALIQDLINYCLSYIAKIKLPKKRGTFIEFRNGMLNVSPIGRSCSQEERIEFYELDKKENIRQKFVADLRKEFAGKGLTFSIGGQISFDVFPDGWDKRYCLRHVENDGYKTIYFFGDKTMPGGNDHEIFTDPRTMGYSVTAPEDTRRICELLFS
Outline: (§1)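 Purified protein was labelled on lysines with a RED-NHS dye. It was mixed with test compound in 50 mM Tris-HCl pH 7.5, 100 mM NaCl, 0.05% Tween-20 and incubated 30 min at room temperature in the dark. The mix was loaded into capillaries for microscale thermophoresis on a Monolith NT.115.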

[2] = biological target: recombinant human HDAC2 (Homo sapiens, UniProt Q92769); experiment: Thermal shift assay with purified recombinant protein; format: binding; conditions: recombinant human HDAC2, FBP vs H2O, CBB staining
recombinant human HDAC2, sequence (Q92769 whole entry): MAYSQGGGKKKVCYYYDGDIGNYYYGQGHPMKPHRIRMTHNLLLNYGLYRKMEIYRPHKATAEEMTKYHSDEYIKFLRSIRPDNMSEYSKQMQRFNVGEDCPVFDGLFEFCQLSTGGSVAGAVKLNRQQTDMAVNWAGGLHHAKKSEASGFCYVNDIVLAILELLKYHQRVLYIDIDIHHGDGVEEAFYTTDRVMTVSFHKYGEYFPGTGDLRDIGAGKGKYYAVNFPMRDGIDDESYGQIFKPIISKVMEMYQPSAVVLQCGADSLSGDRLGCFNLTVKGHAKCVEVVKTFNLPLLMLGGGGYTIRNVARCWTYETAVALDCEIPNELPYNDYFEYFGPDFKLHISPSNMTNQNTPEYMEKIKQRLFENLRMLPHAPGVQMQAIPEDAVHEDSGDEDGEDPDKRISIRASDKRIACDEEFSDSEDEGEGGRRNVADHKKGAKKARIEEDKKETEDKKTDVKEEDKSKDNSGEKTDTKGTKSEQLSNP
Outline: (§2)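 Purified recombinant human protein (0.2 μg/μL) was treated with test compound or H2O for 30 min at 25 °C. It was split into six aliquots, each heated in parallel for 3 min at its set temperature, then spun 20,000 g for 20 min at 4 °C. Supernatants were run on SDS-PAGE and stained with Coomassie blue.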

[3] = biological target: T2, PGM1 (Homo sapiens, UniProt P36871); experiment: PGM1 enzyme activity assay; format: biochemical
T2 sequence (P36871 1-580 isoform P36871-2): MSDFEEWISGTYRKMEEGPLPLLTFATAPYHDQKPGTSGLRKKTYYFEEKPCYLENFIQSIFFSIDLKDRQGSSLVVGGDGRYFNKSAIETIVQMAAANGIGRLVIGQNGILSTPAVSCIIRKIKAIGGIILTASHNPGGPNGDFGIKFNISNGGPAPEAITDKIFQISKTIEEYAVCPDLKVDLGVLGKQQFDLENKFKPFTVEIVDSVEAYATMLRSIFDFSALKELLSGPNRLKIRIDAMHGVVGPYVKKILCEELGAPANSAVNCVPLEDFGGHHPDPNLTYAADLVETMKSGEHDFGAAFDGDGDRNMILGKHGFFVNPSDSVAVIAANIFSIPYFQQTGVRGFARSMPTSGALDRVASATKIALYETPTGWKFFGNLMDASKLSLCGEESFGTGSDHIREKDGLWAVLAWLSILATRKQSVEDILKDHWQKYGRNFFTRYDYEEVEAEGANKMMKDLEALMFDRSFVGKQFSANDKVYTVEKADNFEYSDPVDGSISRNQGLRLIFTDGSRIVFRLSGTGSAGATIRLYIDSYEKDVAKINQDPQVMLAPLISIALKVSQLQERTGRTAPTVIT

[4] = test system: recombinant human RAN; experiment: Thermal shift assay with purified recombinant protein; format: binding; conditions: FBP vs H2O, CBB staining
Outline: as §2

[5] = biological target: recombinant human OXSR1 (Homo sapiens, UniProt O95747); experiment: as above; format: binding; conditions: recombinant human OXSR1, FBP vs H2O, CBB staining
recombinant human OXSR1, sequence (O95747 whole entry): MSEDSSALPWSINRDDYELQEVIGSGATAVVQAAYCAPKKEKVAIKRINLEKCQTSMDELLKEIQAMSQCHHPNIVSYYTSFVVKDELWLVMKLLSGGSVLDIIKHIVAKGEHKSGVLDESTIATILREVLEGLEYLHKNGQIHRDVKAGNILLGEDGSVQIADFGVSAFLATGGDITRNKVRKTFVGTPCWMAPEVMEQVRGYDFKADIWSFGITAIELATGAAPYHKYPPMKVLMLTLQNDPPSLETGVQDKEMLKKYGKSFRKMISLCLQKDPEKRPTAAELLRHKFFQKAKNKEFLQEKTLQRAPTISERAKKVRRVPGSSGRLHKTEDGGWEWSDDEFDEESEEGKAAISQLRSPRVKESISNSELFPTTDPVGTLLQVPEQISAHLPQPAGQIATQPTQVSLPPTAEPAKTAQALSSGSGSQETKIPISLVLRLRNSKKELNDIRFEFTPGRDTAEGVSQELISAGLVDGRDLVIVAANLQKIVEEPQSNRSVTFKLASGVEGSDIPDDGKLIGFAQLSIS
Outline: as §2

[6] = test system: sgPGAM1 HepG2 cells; experiment: Cell viability / proliferation assay; format: cell-based, human; conditions: sgPGAM1 HepG2, FBP 10 mM, 24 h, glucose-free medium
Outline: (§3)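 HepG2 cells (5000/well) were allowed to adhere overnight. They were exposed 24 h to a dilution series of test compound in glucose-free or 5 mM glucose medium, or to derivatives in 25 mM glucose medium for 24 h or 48 h. Viability was read by CCK8 colorimetry. PGAM1-knockout cells were made with a LentiCRISPR v2 sgRNA (HEK293T-packaged lentivirus, polybrene 10 µg/mL for 24 h) and selected with puromycin.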

[7] = biological target: T3, recombinant PGAM1 (Homo sapiens, UniProt P18669); experiment: PGAM1 enzyme activity assay; format: biochemical; conditions: for effect on PGAM1 enzymatic activity: PGAM1 enzymatic assay
T3 sequence (P18669 whole entry): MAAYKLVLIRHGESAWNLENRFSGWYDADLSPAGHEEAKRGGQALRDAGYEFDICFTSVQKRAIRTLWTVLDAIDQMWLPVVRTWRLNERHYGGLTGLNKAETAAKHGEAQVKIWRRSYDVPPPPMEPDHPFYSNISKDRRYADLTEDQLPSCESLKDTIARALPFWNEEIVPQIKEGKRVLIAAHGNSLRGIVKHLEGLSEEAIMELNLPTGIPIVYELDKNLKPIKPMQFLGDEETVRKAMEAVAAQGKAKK

[8] = biological target: recombinant human GAPDH (Homo sapiens, UniProt P04406); experiment: Thermal shift assay with purified recombinant protein; format: binding; conditions: FBP vs H2O, CBB staining
recombinant human GAPDH, sequence (P04406 43-335): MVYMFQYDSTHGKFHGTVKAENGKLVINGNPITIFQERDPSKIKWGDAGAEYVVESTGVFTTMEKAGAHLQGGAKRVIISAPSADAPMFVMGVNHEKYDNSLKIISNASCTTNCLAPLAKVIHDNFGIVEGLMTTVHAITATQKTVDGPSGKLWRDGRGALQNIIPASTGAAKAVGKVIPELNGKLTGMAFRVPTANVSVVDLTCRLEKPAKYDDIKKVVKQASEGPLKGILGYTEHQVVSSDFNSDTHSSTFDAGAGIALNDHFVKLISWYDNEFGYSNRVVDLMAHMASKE
Outline: as §2

[9] = biological target: T2, PGM1; experiment: Microscale thermophoresis; format: binding
Outline: as §1

[10] = test system: sgCTRL HepG2 cells; experiment: Lactate production, sgCTRL HepG2 cells; format: cell-based, human; conditions: FBP 10 mM, 30 min
Outline: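 HepG2 cells were cultured overnight in 96 wells, then treated with H2O or 10 mM test compound for 0.5 h, or with H2O or 1 mM derivative for 24 h. Lactate in the culture medium was measured with a lactate assay kit.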

[11] = biological target: T4, PGAM1-H11A (Homo sapiens, UniProt P18669, H11A); experiment: PGAM1 enzyme activity assay, H11A mutant; format: biochemical
T4 sequence (P18669 1-254 H11A): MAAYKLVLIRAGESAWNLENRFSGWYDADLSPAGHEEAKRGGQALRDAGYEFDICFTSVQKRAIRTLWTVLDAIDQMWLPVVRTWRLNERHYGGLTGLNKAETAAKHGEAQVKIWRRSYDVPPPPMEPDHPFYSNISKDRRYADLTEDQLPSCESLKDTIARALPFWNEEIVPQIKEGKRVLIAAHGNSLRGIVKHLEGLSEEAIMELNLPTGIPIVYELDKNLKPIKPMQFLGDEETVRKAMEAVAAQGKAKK

[12] = biological target: T1, PMM2; experiment: Thermal shift assay with purified recombinant protein; format: binding; conditions: recombinant human PMM2, FBP vs H2O, CBB staining
Outline: as §2

[13] = biological target: T1, PMM2; experiment: PMM2 enzyme activity assay; format: biochemical
[14] = test system: recombinant human PRPS1; experiment: Thermal shift assay with purified recombinant protein; format: binding; conditions: recombinant human PRPS1, FBP vs H2O, CBB staining
Outline: as §2

[15] = biological target: Flag-tagged PGAM1 in HEK293T cells (Homo sapiens, UniProt P18669); format: cell-based; conditions: 30 min, glucose-free medium
Flag-tagged PGAM1 in HEK293T cells, sequence (P18669 whole entry): as the sequence (P18669 whole entry) above

[16] = biological target: T2, PGM1; experiment: Thermal shift assay with purified recombinant protein; format: binding; conditions: recombinant human PGM1, FBP vs H2O, CBB staining
Outline: as §2

[17] = test system: HepG2 cells; experiment: LC-MS/MS detection of 3-PG and 2-PG; format: cell-based, human; conditions: 10 mM FBP, 30 min
Outline: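 HepG2 cells (2 × 10^6/well, triplicates) were treated with 10 mM test compound for 0.5 h in 5 mM glucose, or H2O as control. Cells were extracted in cold 80% MeOH and analysed by HILIC LC-MS/MS in negative mode. The 3-PG and 2-PG fraction came from the m/z 97/(79 + 97) fragment ratio against standard-mixture curves. Values were scaled to the WT total mono-PG concentration.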

[18] = test system: HepG2 cells; experiment: Cell viability / proliferation assay; format: cell-based, human; conditions: sgCTRL HepG2, FBP 10 mM, 24 h, glucose-free medium
Outline: as §3

[19] = test system: HepG2 cells; experiment: LC-MS/MS quantification of intracellular FBP concentrations; format: cell-based, human; conditions: HepG2 cells treated with 10 mM FBP, 30 min
Outline: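 HepG2 cells (2 × 10^6/well, triplicates) were allowed to adhere overnight. They were treated 0.5 h with 10 mM test compound or H2O in 5 mM or 25 mM glucose medium. After PBS washes, cells were extracted in cold 80% MeOH containing 13C6-labelled internal standard (0.1 µg/mL), centrifuged and dried. Extracts were run by HILIC (BEH Amide) LC-MS/MS in negative mode, 10 mM NH4HCO3/MeCN.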

[20] = test system: sgCTRL HepG2 cells; experiment: Glucose consumption, sgCTRL HepG2 cells; format: cell-based, human; conditions: FBP 10 mM, 30 min
Outline: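 HepG2 cells were cultured overnight in 96 wells, then treated with H2O or 10 mM test compound for 0.5 h, or with H2O or 1 mM derivative for 24 h. Glucose consumption from the culture medium was measured with a glucose oxidase kit.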

[21] = biological target: T3, recombinant PGAM1; experiment: Histidine phosphorylation of recombinant PGAM1; format: biochemical; conditions: for PGAM1 phosphorylation / 3-pHis modification: immunoblotting and Phos-tag SDS-PAGE
Outline: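 Recombinant human PGAM1 was incubated with test compound. It was then analysed by Phos-tag SDS-PAGE or by immunoblotting with monoclonal antibodies specific for N3-phosphohistidine (3-pHis) and 1-phosphohistidine (1-pHis).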

[22] = biological target: T3, recombinant PGAM1; experiment: Microscale thermophoresis; format: binding
Outline: as §1

O=C(COP(=O)(O)O)[C@@H](O)[C@H](O)[C@H](O)COP(=O)(O)O [FBP, fructose-1,6-bisphosphate]
pKd [1]: 3.61 | thermal stability of recombinant protein [2]: reduced | pIC50 [3]: 2.55 | thermal stability of recombinant protein [4]: reduced | thermal stability of recombinant protein [5]: reduced | effect on cell proliferation in PGAM1-knockout cells [6]: abolished | pEC50 [7]: 3.32 | effect on PGAM1 enzymatic activity [7]: could activate the enzyme | thermal stability of recombinant protein [8]: increased | pKd [9]: 3.63 | lactate production [10]: significant increases | activation effect towards PGAM1-H11A mutant [11]: lost its activation effect | thermal stability of recombinant protein [12]: increased | pIC50 [13]: 2.10 | thermal stability of recombinant protein [14]: increased | histidine phosphorylation of Flag-tagged PGAM1 in living cells [15]: Dose-dependent histidine phosphorylation | thermal stability of recombinant protein [16]: increased | 2-PG/3-PG ratio [17]: significant increased | cell proliferation [18]: significantly upregulated | intracellular FBP concentration after exogenous treatment [19]: 1.435 ± 0.062 mM | glucose consumption [20]: significant increases | concentration able to phosphorylate PGAM1 ([21]; concentration-dependent immunoblotting, recombinant PGAM1): 1 mM | PGAM1 phosphorylation / 3-pHis modification ([21]; recombinant PGAM1): act as a phosphate donor to form 3-pHis modification | time after which 3-pHis modification decayed ([21]; time-dependent PGAM1 histidine phosphorylation): > 4 h | pKd [22]: 3.78

O=P(O)(O)O[C@H]1O[C@H](CO)[C@@H](O)[C@H](O)[C@H]1O [G1P, α-D-glucose-1-phosphate]
effect on PGAM1 enzymatic activity [7]: did not regulate the enzymatic activity

C=C(OP(=O)(O)O)C(=O)O [PEP, phosphoenolpyruvate, reference compound]
PGAM1 phosphorylation / 3-pHis modification ([21]; recombinant PGAM1): weak phosphorylation

D-glucose-6-phosphate [G6P]
effect on PGAM1 enzymatic activity [7]: did not regulate the enzymatic activity

D-mannose-6-phosphate [M6P]
effect on PGAM1 enzymatic activity [7]: did not regulate the enzymatic activity

fructose-1-phosphate [F1P]
effect on PGAM1 enzymatic activity [7]: did not regulate the enzymatic activity

fructose-6-phosphate [F6P]
effect on PGAM1 enzymatic activity [7]: did not regulate the enzymatic activity

From publication PMC11484934 (Nature Communications, 2024)
